SIAE inh: inhibitors of human sialic acid acetylesterase SIAE. SIAE FP-Rh probe binding, fluorescence polarization. inhibition, % at 9.66 µM. Q9HAT2. 370,000 tested, 0.69% active;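 active = inhibition above a cutoff: mean of compounds within the control limits plus 3 SD of those, cut at about 17% in these data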;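 note: 0% = plate median of compound wells and 100% = probe without SIAE protein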
HTRA1 inh: HTRA1 (human) protease inhibition; Q92743; recombinant HTRA1, FP-rhodamine activity-based probe, fluorescence polarization; inhibition, % at 5.96 µM; 340,000 tested, 0.5% active; AID 504803; in the data active = inhibition above about 36%;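 note: 0% = enzyme with DMSO and 100% = wells lacking enzyme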
Target sequence (Q92743 whole entry, looked up): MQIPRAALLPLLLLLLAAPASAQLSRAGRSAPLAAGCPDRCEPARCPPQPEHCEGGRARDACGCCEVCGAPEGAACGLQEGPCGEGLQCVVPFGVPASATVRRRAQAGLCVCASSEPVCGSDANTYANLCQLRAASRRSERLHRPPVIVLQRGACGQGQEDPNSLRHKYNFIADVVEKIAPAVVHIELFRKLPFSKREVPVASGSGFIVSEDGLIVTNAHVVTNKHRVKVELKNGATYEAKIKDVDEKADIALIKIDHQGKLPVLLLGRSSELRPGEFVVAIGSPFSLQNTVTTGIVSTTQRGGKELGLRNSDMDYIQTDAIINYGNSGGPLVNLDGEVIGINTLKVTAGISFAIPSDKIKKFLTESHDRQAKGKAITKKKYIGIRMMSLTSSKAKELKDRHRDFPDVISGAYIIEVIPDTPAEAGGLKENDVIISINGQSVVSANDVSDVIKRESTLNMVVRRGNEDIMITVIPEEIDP
TCR CD3 inh: inhibitors of human TCR-CD3 interaction | TAMRA-labeled TCR probe fluorescence, biochemical | inhibition, % at 9.4 µM | 360,000 tested, 0.37% active; in the data active = inhibition above about 19%;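 note: recombinant mutant TCR 2C K166C tagged with TAMRA read by polarization; 0% = receptor in buffer alone and 100% = receptor with positive control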
rCAG RNA binder: r(CAG) repeat RNA binding | TO-PRO-1 dye displacement fluorescence | inhibition, % at 3 µM | 370,000 tested, 1.3% active | AID 651821;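 active = inhibition above the plate cutoff, the mean of all test compounds on that plate plus 3 SD, cut at about 35% in these data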;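 note: 0% = DMSO alone and 100% = 100 µM mitoxantrone as full dye displacement; higher means more dye released from RNA so lower well fluorescence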
PRMT1 FP inh: PRMT1 (human) inhibition, primary screen; AID 652257; inhibition, % at 2.79 µM; 370,000 tested, 1.3% active; recombinant PRMT1, activity-based probe fluorescence polarization; Q99873;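 active = inhibition above about 21% made by adding two undisclosed values, limit read from the data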
ABHD4 inh: ABHD4 (mouse) inhibition, primary FP screen; Q8VD66; purified mABHD4, FP-Rh probe fluorescence polarization; inhibition, % at 8.92 µM; 370,000 tested, 0.54% active; AID 720543;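 active = inhibition exceeding the mean over every tested compound plus 3 SD, cut at about 30% in these data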;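 note: 0% = plate median of compound wells and 100% = S159A mutant with DMSO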
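assay system = mABHD4 protein | compound dosing = single nominal dose of 8.92 µM, 0.89% DMSO final | read-out basis = percent inhibition of probe binding, normalized to plate controls | schedule = Enzyme–compound pre-incubation 45 min, then probe 60 min, both 25 °C | detection = fluorescence polarization, excitation 525 nm, emission 598 nm, BODIPY TMR filters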
PRMT1 inh conf: PRMT1 (human) inhibition, FP confirmation; shares compounds with PRMT1 FP inh; recombinant His-PRMT1, activity-based probe fluorescence polarization; inhibition, % at 2.79 µM; 3,300 tested, 42% active;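 active = mean inhibition across replicates above the hit cutoff derived for the earlier primary screen, cut at about 22% in these data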
An asterisk follows results filed as active; · = no result given. A selection: hits, their analogues and other compounds. The true share with any hit is near 3.5%.

SMILES | SIAE inh | HTRA1 inh | TCR CD3 inh | rCAG RNA binder | PRMT1 FP inh | ABHD4 inh | PRMT1 inh conf
Cc1nc2sccn2c(=O)c1S(=O)(=O)NCc1ccccc1 | -5 | 4 | -4 | 1 | 1 | 3 | ·
Cc1ccc(CN(C)C(=O)c2ccccc2Oc2ccccc2)o1 | 1 | -10 | 4 | 1 | 34* | 5 | 14
N#CCN1CCC(c2cc(-c3ccco3)n[nH]2)CC1 | -3 | · | 3 | 5 | 57* | 2 | 3
Cc1cc(C)n2nc(N)c(N=Nc3cccc(Cl)c3)c2n1 | -6 | 0 | -4 | 10 | 58* | -3 | 0
COC(=O)c1ccc2c(=O)n(CCN3CCOCC3)c(SCC(=O)Nc3ccccc3Cl)nc2c1 | 0 | 4 | -1 | 1 | 27* | 3 | 48*
Cc1c(NC(=O)C2CCCN(S(=O)(=O)c3ccc(Br)s3)C2)c(=O)n(-c2ccccc2)n1C (stereo not drawn) | 3 | · | · | 1 | -7 | 0 | ·
O=C1NC(c2ccccc2)=N/C1=C/c1ccco1 | 6 | 1 | 4 | 6 | 34* | 9 | 3
Cn1cccc1C(=O)N1CCN(S(=O)(=O)c2cccs2)CC1 | -1 | · | · | 4 | 5 | 3 | ·
COc1cccc(N2CCN(CC(=O)NCc3cccc(OC)c3OC)CC2)c1 | -2 | · | · | -2 | 1 | 0 | ·
COc1cc(C)ccc1C(=O)N1CCC(Oc2cccnc2)CC1 | 4 | · | · | -2 | 1 | 8 | ·
O=C(CSc1nc2ccccc2n1Cc1ccccc1Cl)NN=C/C(Br)=C/c1ccccc1 | -9 | · | · | 7 | 2 | -6 | ·
CC[C@@H]1C=C(C(=O)O)[C@H](c2ccc(C)cc2)N1S(=O)(=O)c1ccc(C)cc1 | -5 | 4 | -4 | 9 | 1 | -2 | ·
O=C(CCn1c2c(c3ccccc31)CCCC2)NNC(=O)c1ccccc1Cl | -3 | 4 | -5 | 6 | 3 | -12 | ·
CC(=O)c1sc2nc(-c3cccs3)cc(C(F)(F)F)c2c1N | -2 | -26 | -7 | 7 | 31* | -2 | 20
COc1cccc(/C=C2\SC(=S)N(NC(=O)c3ccncc3)C2=O)c1 | -2 | -1 | 0 | 16 | 37* | -7 | 13
CCc1cc2c(nc1CC)CCCN2S(=O)(=O)c1ccc(C#N)cc1 | 7 | · | -1 | 2 | 59* | 2 | 52*
O=[N+]([O-])c1ccc(NN=Cc2cccc([N+](=O)[O-])c2)cc1 | 15 | -2 | -3 | 3 | 2 | 6 | ·
Clc1ccc(-c2nc3nc4ccccc4nc3n2Cc2ccco2)cc1 | -12 | -12 | -4 | 4 | 27* | -9 | 13
COC(=O)c1ccccc1SC(CC(=O)c1ccccc1)c1ccc(F)cc1 (stereo not drawn) | -3 | -24 | 3 | 34 | 43* | -15 | 48*
Cc1c(CC(=O)N[C@@H](C)C(=O)O)c(=O)oc2cc3occ(-c4ccccc4)c3cc12 | -3 | 7 | 1 | 31 | -5 | 1 | ·
CCc1ccc(C=NN2CCN(Cc3ccc(C)cc3C)CC2)cc1 | 3 | · | · | 0 | -6 | -3 | ·
CCC(C)NC(=O)CN1C(=O)C2CCCCN2C(=O)c2ccccc21 (stereo not drawn) | -3 | · | · | 1 | 3 | -1 | ·
O=C(O)CN1C(=O)C2C3CC(C2C1=O)C1C(c2ccc(Cl)cc2)c2sc(=O)[nH]c2SC31 (stereo not drawn) | 9 | 5 | -13 | 30 | 64* | 2 | 15
O=C(/C=C/c1ccccc1Cl)c1ccc(O)cc1 | -9 | -13 | 0 | 4 | 3 | -23 | ·
Cc1c(NC(=O)C2CCCN(S(=O)(=O)c3c(C(C)C)cc(C(C)C)cc3C(C)C)C2)c(=O)n(-c2ccccc2)n1C (stereo not drawn) | 3 | · | · | 7 | -2 | -1 | ·
SMILES | SIAE inh | HTRA1 inh | TCR CD3 inh | rCAG RNA binder | PRMT1 FP inh | ABHD4 inh | PRMT1 inh conf
COc1ccc(S[C@]2(C(=O)NCCc3ccccc3)CC(=O)N[C@@H]2c2ccc(OC)cc2)cc1 | 4 | · | · | 2 | -6 | -6 | ·
CCOC(=O)c1c(C)[nH]c(O)c1C=Nc1ccc(C(F)(F)F)cc1 | 5 | 62* | -5 | 0 | 29* | 11 | 14
Cc1ccc(N2C(=O)C3C4C=CC(CNC(=S)N5CCN(c6cccc(C)c6)C(C)C5)(O4)C3C2=O)cc1 (stereo not drawn) | 3 | 8 | 5 | 4 | 37* | 1 | 32*
Nc1nc(N)c2[nH]c(=S)[nH]c2n1 | 9 | -1 | 4 | 3 | 54* | 1 | 9
Cc1cccc2cc3c(N)c(C(=O)N4CCc5ccccc54)sc3nc12 | 0 | -4 | 1 | 17 | 31* | 9 | 4
Fc1ccc(Nc2nnc(C(F)(F)F)s2)cc1Cl | -1 | -15 | -4 | 0 | 4 | -10 | ·
Cc1ccccc1NC(=O)CC1SC(=NC2CCCCC2)NC1=O (stereo not drawn) | 0 | 4 | -7 | -3 | 32* | -2 | 3
Cc1c(C2Nc3ccccc3NC3=C2C(=O)CC(C)(C)C3)cnn1C (stereo not drawn) | -3 | 6 | 7 | -33 | 27* | 10 | 0
Cc1ccc(-c2c3c(nc4sc(C(N)=O)c(N)c24)CCCC3)o1 | 3 | 5 | -5 | 10 | 32* | 18 | 3
Cc1nnc2n(c1=O)N=C(c1ccc(Cl)cc1)CS2 | 1 | 5 | -6 | 3 | 56* | 5 | 57*
Fc1ccc(-c2n[nH]c(=S)n2/N=C/c2c[nH]c3ccccc23)cc1 | -1 | -7 | -2 | 25 | 31* | 1 | 22*
CCc1c(C(=O)Nc2ccccc2)c(C)[nH]c(=S)c1C#N | -5 | -9 | -3 | 6 | 43* | -4 | 88*
CCOc1ccc(-n2c(SCc3nc4ccccc4[nH]3)nnc2-c2cccc(Cl)c2)cc1 | -2 | · | · | 11 | -3 | -3 | ·
CCCCN(CCCC)c1nc2ccccc2nc1NS(=O)(=O)c1ccc(NC(C)=O)cc1 | -3 | -1 | 5 | 4 | 1 | 9 | ·
COC(=O)c1ccc(-c2ccco2)n1Cc1nc(-c2ccc(OC)c(OC)c2)oc1C | -9 | -19 | -7 | 15 | 29* | 6 | 3
Fc1cc(F)c(C2SCCN2C(=S)Nc2cccc(C(F)(F)F)c2)c(F)c1 (stereo not drawn) | -5 | -13 | 12 | 5 | 78* | -11 | 9
CC(=O)Nc1ccc2ccccc2c1 | · | 8 | · | · | · | · | ·
CCOC(=O)C1CCN(CC(O)COCc2ccccc2)CC1 (stereo not drawn) | 6 | -2 | 6 | -3 | -2 | 12 | ·
O=C1C=C(NNC(=O)c2ccncc2)CC(c2ccccc2)C1 (stereo not drawn) | 0 | 8 | -4 | -14 | 63* | -1 | 2
COCCCNc1cc(C)nc2ccccc12 | -1 | -5 | 15 | -2 | -1 | 5 | ·
Cc1cc(C(=O)OCC(=O)Nc2cccc(S(=O)(=O)N(C)C)c2)c2ccccc2n1 | 0 | -8 | 8 | 2 | -4 | 1 | ·
